Here are results for five compounds from paper PMC6851786 (Journal of Clinical Pharmacology, 2019).

Data set [1] has as its system CYP1A2. The conditions noted are these: healthy subjects; cited from earlier work.
Data set [2] in a line: Safety assessment. The format is in vivo, human (healthy adult subjects).
The conditions of data set [3]: cited from earlier work.
For data set [4] the following is noted: across the 0.5- to 3.5-mg dose range; cited from earlier work.
The nature of data set [5]: Part 3: effect of CYP1A2 inhibitor fluvoxamine on avadomide PK. The format is in vivo, human (healthy adult subjects). The conditions noted are these: for Tmax / Vd/F / half-life / AUC(0-inf) / AUC(0-t) / Cmax: human, plasma; for AUC(0-inf): AUC0-inf; for AUC(0-inf) / AUC(0-t) / Cmax: Geometric LS Means; for AUC(0-t): AUC0-t. Summed up: (§1)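 Open-label, nonrandomized, single-sequence crossover in healthy adults, each subject serving as own control. Plasma for test compound was taken predose and at 0.5, 1, 2, 3, 4, 6, 8, 12, 24, 48 and 72 h postdose and assayed by validated LC-MS/MS (LLOQ 1 ng/mL; range 1–400 ng/mL). Parameters came from noncompartmental analysis, including apparent volume. The ANOVA used ln AUC0-t, AUC0-inf and Cmax, with treatment fixed and subject random. Combination/alone geometric mean ratios are given with 90% CI.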

For data set [6], the system named is CYP3A4/5 and CYP1A2. The conditions noted are these: human liver microsomes; ref data on file; cited from earlier work. Background: Liver microsomes are a subcellular fraction often used to study metabolism.
Data set [7] in a line: Part 2: effect of CYP3A inhibitor itraconazole on avadomide PK. The conditions noted are these: for Tmax / Vd/F / half-life / AUC(0-inf) / AUC(0-t) / Cmax: human, plasma. The format is in vivo, human (healthy adult subjects). Summed up: as §1
A short description of data set [8]: Part 4: effect of CYP3A4 inducer rifampin on avadomide PK. The note with it: for Tmax / Vd/F / half-life / AUC(0-inf) / AUC(0-t) / Cmax: human, plasma; for AUC(0-inf): AUC0-inf; for AUC(0-inf) / AUC(0-t) / Cmax: Geometric LS Means; for AUC(0-t): AUC0-t. Type of data set: in vivo, human (healthy adult subjects). Summed up: as §1
For data set [9] the following is noted: cited from earlier work. This is another data set of the same source.
For data set [10] the following is noted: cited from earlier work. The source holds these as a separate data set.
For data set [11] the following is noted: with the CYP1A2 inhibitor fluvoxamine; cited from earlier work.
[12] abbreviates: Part 4, following rifampin alone.
Setting [13] is: Part 3, following fluvoxamine alone.
The mark [14] stands for this setting: avadomide + fluvoxamine/avadomide.
The mark [15] stands for this setting: fluvoxamine coadministration versus alone.
The mark [16] stands for this setting: oral, 3 mg, avadomide alone, Part 3, N 18, ANOVA.
[17] abbreviates: oral, avadomide + fluvoxamine, N 18, ANOVA.
The mark [18] stands for this setting: Part 2, following avadomide alone.
The mark [19] stands for this setting: Part 2, following avadomide plus itraconazole.
Setting [20] is: Part 3, following avadomide alone.
[21] abbreviates: Part 3, following avadomide plus fluvoxamine.
[22] abbreviates: Part 4, following avadomide plus rifampin.
Setting [23] is: avadomide + itraconazole/avadomide.
The mark [24] stands for this setting: avadomide + rifampin /avadomide.
Setting [25] is: oral, 3 mg, avadomide alone, Part 4, N 19, ANOVA.
The mark [26] stands for this setting: oral, avadomide + rifampin, N 18, ANOVA.
The mark [27] stands for this setting: with the CYP3A4 inducer carbamazepine.
Where [28] appears, read: with the CYP3A inhibitor ketoconazole.

For orientation: Vd/F means the volume of distribution divided by bioavailability. By half-life is commonly meant the time needed for the level to fall by half in the phase considered.

Entries after “also recorded” stand apart in the source; their conditions may differ. Read-outs that look alike come from different tables or passages of the source.

Turning to `CO[C@H]1/C=C/O[C@@]2(C)Oc3c(C)c(O)c4c(O)c(c(/C=N/N5CCN(C)CC5)c(O)c4c3C2=O)NC(=O)/C(C)=C\C=C\[C@H](C)[C@H](O)[C@@H](C)[C@@H](O)[C@@H](C)[C@H](OC(C)=O)[C@@H]1C` [rifampin, reference compound], in [1], the “increase in conversion of caffeine to paraxanthine mediated by CYP1A2” value is 15%. Moreover, in [2] (setting [12]), the “number of TEAEs reported” value is recorded as 5 TEAEs and the “subjects reporting TEAEs” value is given as 22.2%.

As to `COCCCC/C(=N\OCCN)c1ccc(C(F)(F)F)cc1` [fluvoxamine, reference compound], in data set [2] (setting [13]), the “number of TEAEs reported” value was 11 TEAEs and the “subjects reporting TEAEs” value turned out to be 31.6%.

Turning to `CCC(C)n1ncn(-c2ccc(N3CCN(c4ccc(OCC5COC(Cn6cncn6)(c6ccc(Cl)cc6Cl)O5)cc4)CC3)cc2)c1=O` (centres unmarked) [itraconazole, reference compound], the “subjects reporting TEAEs” value in [2] (Part 2, after itraconazole alone) is “No subjects reported TEAEs”.

`Cc1nc2cccc(N)c2c(=O)n1C1CCC(=O)NC1=O` (centres unmarked) [Avadomide]: the “plasma avadomide t½ (without CYP inhibition)” value in data set [3] (healthy subjects) was about 8 h. For the same compound, the Tmax entry was “approximately 1 hour” in data set [3] (single oral dose 3 to 15 mg, healthy adult subjects); 0.79 h in data set [5] (oral); 0.5 h in data set [5] (po, 3 mg); 1 h in [7] (oral); 1 h in data set [7] (po, 3 mg); 0.53 h in data set [8] (oral). In addition, the Tmax in data set [8] (po, 3 mg) is 0.55 h. Moreover, the tolerability entry is listed as “well tolerated” in data set [3] (single oral doses of up to 15 mg, healthy subjects) and “well tolerated” in data set [2] (single oral dose of 3 mg alone or coadministered with fluvoxamine, itraconazole, or rifampin). Also, the “plasma exposure versus dose” value in data set [4] was “increased in a dose‐dependent manner”. The “geometric mean ratio of AUC0-t to AUC0-inf” value is reported as “greater than 90%” in data set [5] (avadomide 3 mg alone and with fluvoxamine, 72-hour sampling); “greater than 90%” in data set [7] (avadomide 3 mg alone and with itraconazole, 72-hour sampling); “greater than 90%” in data set [8] (avadomide 3 mg alone and with rifampin, 72-hour sampling). Further, the results for the “AUC0-inf, Ratio of Geometric LS Means” value in data set [5] (setting [14]) and in [8] (setting [24]) were 154.81% and 62.83%, respectively. Also, the “AUC0-t, Ratio of Geometric LS Means” value in data set [5] (setting [14]) stood at 160.35%; in [7] (setting [23]), 100.54%; in data set [8] (setting [24]), 62.34%. For the same compound, the “Cmax, Ratio of Geometric LS Means” value in [5] (setting [14]) was 107.59%; in data set [7] (setting [23]), about 93.64%; in data set [8] (setting [24]), 88.17%. Moreover, the “decrease of apparent clearance” value in data set [5] (setting [15]) stood at 34%. For the same compound, the “prolongation of avadomide t½” value in [5] (setting [15]) is 50%. Moreover, the Vd/F is 54.3 L in [5] (oral); 55.2 L in [5] (po, 3 mg); 53.8 L in [7] (oral); 54.7 L in data set [7] (po, 3 mg); 57.3 L in data set [8] (oral); 55 L in [8] (po, 3 mg). Also, the half-life in data set [5] (oral) is 13.7 h; in [5] (po, 3 mg), 9.16 h; in data set [7] (oral), 8.79 h; in data set [7] (po, 3 mg), 8.94 h; in data set [8] (oral) it was 6.08 h; in data set [8] (po, 3 mg), 9.29 h. Also, the AUC(0-inf) was 709 ng·h/mL in data set [5] (setting [16]); 1100 ng·h/mL in data set [5] (setting [17]); 708 ng·h/mL in data set [7] (oral, 3 mg); 708 ng·h/mL in data set [7] (po, 3 mg); 733 ng·h/mL in [8] (setting [25]); 460 ng·h/mL in [8] (setting [26]). The AUC(0-t) in [5] (setting [16]) was 667 ng·h/mL; in data set [5] (setting [17]) it was 1070 ng·h/mL; in data set [7] (oral, 3 mg) it was 675 ng·h/mL; in data set [7] (po, 3 mg), 675 ng·h/mL; in data set [8] (setting [25]), 687 ng·h/mL; in data set [8] (setting [26]), 428 ng·h/mL. Moreover, the Cmax amounted to 70.2 ng/mL in data set [5] (oral, 3 mg, avadomide alone, Part 3, N 19, ANOVA); 75.6 ng/mL in data set [5] (setting [17]); 70.8 ng/mL in data set [7] (oral, 3 mg); 70.8 ng/mL in data set [7] (po, 3 mg); 74.8 ng/mL in [8] (setting [25]); 65.9 ng/mL in data set [8] (setting [26]). Besides, the “number of TEAEs reported” value in [2] (setting [18]) is reported as 2 TEAEs; in data set [2] (setting [19]), 2 TEAEs; in data set [2] (setting [20]) it was 7 TEAEs; in data set [2] (setting [21]), 9 TEAEs; in data set [2] (setting [22]), 1 TEAE. The “subjects reporting TEAEs” value in data set [2] (setting [18]) is given as 10.5%; in data set [2] (setting [19]), 10.5%; in [2] (setting [20]), 15.8%; in [2] (setting [21]) it was 38.9%; in data set [2] (Part 4, after avadomide alone), “No subjects reported TEAEs”; in data set [2] (setting [22]) it was 5.6%. The “moderate TEAE of vomiting, considered related to the IP” value in data set [2] (setting [20]) is 1 subject. For the same compound, the “enzymes involved in oxidative metabolism” value in data set [6] is “major enzymes involved in the oxidative metabolism; also recorded: major isozymes involved in oxidative metabolism; also recorded: metabolized mainly by CYP3A and CYP1A2 in vitro”.

`Nc1cccc2c1C(=O)N(C1CCC(=O)NC1=O)C2=O` (centres unmarked) [pomalidomide]: in data set [9], the metabolism and elimination entry is “primarily metabolized by CYP1A2 and CYP3A, with a low fraction excreted in urine as unchanged drug”. The figures for the “AUC, % of that when administered alone” value in data set [10] (setting [27]), in data set [10] (setting [28]) and in data set [11] were 79.7%, 118.8% and 225.1%, respectively. Moreover, the “Cmax, % of that when administered alone” value is listed as 75.0% in data set [10] (setting [27]), 107.3% in data set [10] (setting [28]) and 123.7% in data set [11].
